PubChem BioAssay AID1624 (Sanford-Burnham Center for Chemical Genomics, 2009)

Test system: PPC-1 cells, TRAIL potentiation, ATPlite luminescence, 24 h
Assay: synergy with TRAIL in cancer cell cytotoxicity – PPC-1 cells, ATPlite luminescence, confirmation (AID 1624)
Settings: stronger effect = higher value
Method in brief: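 assay system = PPC-1 cells | dosing = compound 1.25–5 µM final | schedule = 4 h compound pretreatment, then 24 h TRAIL exposure, 37 °C | technique = ATP-based luminescence (ATPlite)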

[1] = compound alone cytotoxicity, at 5 µM
[2] = compound plus TRAIL, at 1.25 µM

Compound	cytotoxicity with TRAIL (at 5 µM)	cytotoxicity without TRAIL [1]	cytotoxicity without TRAIL (compound alone, at 1.25 µM)	cytotoxicity without TRAIL (compound alone, at 2.5 µM)	cytotoxicity with TRAIL [2]	cytotoxicity with TRAIL (compound plus TRAIL, at 2.5 µM)
CSc1nc(-c2ccccc2)nc(C(Cl)Cl)n1	100%	56%	52%	56%	83%	96%
CSc1nc(-c2ccc(C)cc2)nc(C(Cl)Cl)n1	100%	45%	49%	48%	94%	100%
CCSc1nc(-c2ccccc2)nc(C(Cl)Cl)n1	96%	41%	18%	26%	43%	61%
